Screening results: PubChem BioAssay, Broad Institute
This is a sample that favours compounds with a hit; in the whole collection about 3.5% have one here.
ERAP1 HTS inh: blocks human ERAP1 aminopeptidase activity; inhibition, % at 10.7 µM; recombinant ERAP1, Leu-AMC fluorescence, 60 min; 340,000 tested, 0.15% active;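 active means mean replicate inhibition of at least 30%, or all replicates individually reaching that 30% level; inactive means mean below 30% and not every replicate reaching it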
Target sequence (Q9NZ08 whole entry, looked up): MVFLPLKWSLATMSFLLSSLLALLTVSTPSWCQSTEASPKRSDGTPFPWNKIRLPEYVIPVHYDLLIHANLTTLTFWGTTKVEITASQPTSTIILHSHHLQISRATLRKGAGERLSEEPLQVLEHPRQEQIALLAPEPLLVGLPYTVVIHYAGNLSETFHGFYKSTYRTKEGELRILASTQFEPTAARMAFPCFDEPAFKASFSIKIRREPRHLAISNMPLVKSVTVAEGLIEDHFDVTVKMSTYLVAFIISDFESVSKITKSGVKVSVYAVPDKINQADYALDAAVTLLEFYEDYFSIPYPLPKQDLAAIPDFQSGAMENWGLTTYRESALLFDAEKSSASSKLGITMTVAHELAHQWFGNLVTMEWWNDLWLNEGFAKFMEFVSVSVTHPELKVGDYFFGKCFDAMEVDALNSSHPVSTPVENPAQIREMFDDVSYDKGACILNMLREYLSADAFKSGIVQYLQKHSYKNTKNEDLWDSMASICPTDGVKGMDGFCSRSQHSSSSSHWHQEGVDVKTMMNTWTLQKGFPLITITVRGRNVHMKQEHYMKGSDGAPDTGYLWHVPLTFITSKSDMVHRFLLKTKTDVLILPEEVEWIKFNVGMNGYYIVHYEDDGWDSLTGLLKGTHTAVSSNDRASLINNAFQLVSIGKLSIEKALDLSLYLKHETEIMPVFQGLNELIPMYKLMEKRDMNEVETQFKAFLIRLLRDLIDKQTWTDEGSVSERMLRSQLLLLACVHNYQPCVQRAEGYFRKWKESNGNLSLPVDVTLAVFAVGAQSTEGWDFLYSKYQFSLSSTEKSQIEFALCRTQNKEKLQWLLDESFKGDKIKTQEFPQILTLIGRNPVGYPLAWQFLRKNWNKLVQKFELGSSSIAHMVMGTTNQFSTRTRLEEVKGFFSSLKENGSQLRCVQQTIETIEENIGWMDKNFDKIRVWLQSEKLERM
Wnt act: activates Wnt/beta-catenin signaling in a reporter cell assay; activator, plate reader; activation, % at 9.35 µM; 300,000 tested, 1.2% active; in the data active means activation above about 30%, passing the limit was not always enough; inconclusive means no clear call, values can overlap the other calls
esBAF inh: inhibitors of esBAF chromatin remodeling in mouse ES cells. Bmi1-luciferase knock-in reporter, 24 h; 100% = twice the neutral-well signal. reporter increase, % at 12.5 µM. 350,000 tested, 2% active. AID 602393; in the data active means activation above about 40%; inconclusive means no clear call, values can overlap the other calls;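 further: a rise in the Bmi1 reporter signal indicates esBAF inhibition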
Env fusion inh: inhibitors of HIV Env-mediated cell fusion. HeLa-JRFL Env/CEM21 cell fusion, luciferase. inhibition, % at 12.3 µM. 360,000 tested, 1.1% active. AID 651610;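 active means mean replicate inhibition score of at least 50 and every replicate individually at or above 50; inconclusive means only one of the two criteria met; inactive means mean below 50 and not all replicates reaching 50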
Cneo AK release: Cryptococcus neoformans lysis via adenylate kinase release; C. neoformans lysis, adenylate kinase release luminescence, 4 h; normalised: neutral wells 0, clomiphene wells 100; lysis activity, % at 15 µM; 360,000 tested, 0.2% active; AID 651654;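 active means mean lysis activity across replicates of at least 80%, whatever share of replicates individually reach that level; inactive means mean lysis activity below 80%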
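Material – Cryptococcus neoformans yeast cells · Quantity – 5 × 10^6 yeast cells/mL · Buffer or medium – YPD medium · Compound – single dose · Timing – 4 h static compound exposure, 37 °C, read 1 h post-reagent · Signal – adenylate kinase release luminescence · Read-out basis – lysis from increased AK signal · Benchmarks – Clomiphene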
MITF act: MITF TRPM1 promoter activation in melanoma cells; activation, % at 12.5 µM; 300,000 tested, 0.75% active; AID 588334; SK-MEL-5 TRPM1-promoter luciferase, 24 h; % of positive control, neutral wells = 0;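 active means mean activation of at least 80% with every replicate also reaching 80%; inconclusive means mean reaches 80% but some replicate falls short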
Ring1 derepress: de-represses Ring1 in mouse ESCs, confirming esBAF inhibition. mouse ESC E14, Ring1 mRNA RT-qPCR fold change. shares compounds with esBAF inh. fold change at 33 µM. 550 tested, under 10 active;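 active means Ring1 gene expression raised more than 2-fold over untreated cells in both replicates at either tested dose; inconclusive means only one replicate above 2-fold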;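 further: Ring1 transcript normalised to actin housekeeping signal by TaqMan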
Fgf4 repress: esBAF inhibition confirmed by Fgf4 repression. 550 tested, 4% active. AID 743177. shares compounds with esBAF inh. mouse ESC E14, Fgf4 mRNA qPCR fold change; stronger effect = lower value. Fgf4 expression fold change at 33 µM;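 active means Fgf4 expression under 0.8 fold of control in both repeat measurements at one or both tested doses; inconclusive means under 0.8 fold in just a single repeat measurement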;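 further: Fgf4 transcript normalised to actin in duplex TaqMan qPCR; cells exposed to compound for 24 h before lysis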
Bmi1 derepress: de-represses Bmi1 in mouse ESCs, confirming esBAF inhibition. shares compounds with esBAF inh. mouse ESE14 ES cells, Bmi1 mRNA qPCR fold; stronger effect = higher value. fold change at 33 µM. 550 tested, under 10 active;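 active means Bmi1 expression fold change above 6 at either tested concentration, seen in replicate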
A549 tox SP: kills or reduces viability of A549 cells; shares compounds with esBAF inh; A549 cytotoxicity, plate reader; cell viability change % (negative = cytotoxic), % at 25 µM, hits read low; 550 tested, under 10 active; call rule not given here
HepG2 cytotox SP: cytotoxicity in HepG2 cells. shares compounds with esBAF inh. plate reader; stronger effect = lower value. activity change, negative = inhibition, % at 25 µM. 550 tested, 4% active. AID 743189; in the data active means activity change below about -50%
HEK293 cytotox SP: HEK293 cell cytotoxicity at single point; shares compounds with esBAF inh; plate reader; activity change, negative = inhibition, % at 25 µM, hits read low; 550 tested, 3% active; in the data active means activity change below about -38%, passing the limit was not always enough
Each line names hits and unclear results; the compound was inactive in the other large screens (follow-up assays come after a bar, where shown).

CNC[C@H]1OCCCC[C@@H](C)Oc2ccc(NS(=O)(=O)c3ccc(F)cc3)cc2C(=O)N([C@@H](C)CO)C[C@H]1C	none (no result: ERAP1 HTS inh, Wnt act, Cneo AK release, MITF act)
COc1ccc(S(=O)(=O)Nc2cc(C(=O)NC3CCCCCC3)ccc2N2CCOCC2)cc1	none (no result: ERAP1 HTS inh, Wnt act, Env fusion inh) | Ring1 derepress inactive | Fgf4 repress inactive | Bmi1 derepress inactive | A549 tox SP inactive | HepG2 cytotox SP inactive | HEK293 cytotox SP inactive
O=C(Nc1cccc(F)c1)c1c(O)c2ccccc2[nH]c1=O	esBAF inh 79.9 (no result: MITF act) | Ring1 derepress inactive | Fgf4 repress inactive | Bmi1 derepress inactive | A549 tox SP inactive | HepG2 cytotox SP inactive | HEK293 cytotox SP inactive
C[C@@H]1CN([C@@H](C)CO)C(=O)Cc2cc(NC(=O)c3ccncc3)ccc2O[C@@H]1CN(C)Cc1ccc(Cl)c(Cl)c1	none (no result: Wnt act, MITF act)
COC(=O)c1cccc(NC(=S)Nc2ccccc2Cl)c1	none (no result: ERAP1 HTS inh)
C[C@@H]1CN([C@H](C)CO)C(=O)c2ccccc2-c2ccccc2CO[C@H]1CN(C)S(=O)(=O)c1cccs1	none (no result: Wnt act, MITF act)
O=C(CC1CC1)N[C@H]1CC[C@H](CCNS(=O)(=O)c2ccc(F)cc2)O[C@H]1CO	none (no result: Wnt act, MITF act)
CC=Cc1ccc2n(c1=O)C[C@@H]1[C@@H](CO)[C@H](C(=O)NC3CCCC3)[C@H]2N1Cc1ccncc1 (mixture of isomers)	none (no result: Wnt act, Env fusion inh, MITF act)
Cc1csc(SCCN2C(=O)c3ccccc3C2=O)n1	esBAF inh 65.0 | Ring1 derepress inactive | Fgf4 repress inactive | Bmi1 derepress inactive | A549 tox SP inactive | HepG2 cytotox SP inactive | HEK293 cytotox SP inactive
ON=C(CCc1ccccc1)c1ccccc1	esBAF inh 74.0 (no result: MITF act) | Ring1 derepress inactive | Fgf4 repress inactive | Bmi1 derepress inactive | A549 tox SP inactive | HepG2 cytotox SP inactive | HEK293 cytotox SP inactive
COc1ccc(CCn2nnc3ccccc3c2=O)cc1OC	esBAF inh 61.3 (no result: MITF act) | Ring1 derepress inactive | Fgf4 repress inactive | Bmi1 derepress inactive | A549 tox SP inactive | HepG2 cytotox SP inactive | HEK293 cytotox SP inactive
Nc1cccc(N=[N+]([O-])c2cccc(N)c2)c1	esBAF inh 76.9 (no result: Env fusion inh) | Ring1 derepress inactive | Fgf4 repress inactive | Bmi1 derepress inactive | A549 tox SP inactive | HepG2 cytotox SP inactive | HEK293 cytotox SP inactive
Clc1ccccc1C=NNc1ccccn1	Wnt act 39.2, esBAF inh 98.1 | Ring1 derepress inactive | Fgf4 repress inactive | Bmi1 derepress inactive | A549 tox SP inactive | HepG2 cytotox SP inactive | HEK293 cytotox SP inactive
Oc1cccc(C=NNc2ccccn2)c1	esBAF inh 75.6 | Ring1 derepress inactive | Fgf4 repress inactive | Bmi1 derepress inactive | A549 tox SP inactive | HepG2 cytotox SP inactive | HEK293 cytotox SP inactive
COc1ccc(Cc2nc3ccc(C(=O)NCCCSC)cc3o2)cc1OC	esBAF inh 77.1 (no result: MITF act) | Ring1 derepress inactive | Fgf4 repress inactive | Bmi1 derepress inactive | A549 tox SP inactive | HepG2 cytotox SP inactive | HEK293 cytotox SP inactive
N/C(=N\OC(=O)COc1cc(Cl)c(Cl)cc1Cl)c1ccncc1	none (no result: esBAF inh, Cneo AK release, MITF act)
O=C(NCCc1ccc(F)cc1)c1ccc2c(=O)n3c(nc2c1)CCC3	esBAF inh 54.1 (no result: Cneo AK release) | Ring1 derepress inactive | Fgf4 repress inactive | Bmi1 derepress inactive | A549 tox SP inactive | HepG2 cytotox SP inactive | HEK293 cytotox SP inactive
Cn1cccc1C(=O)OCc1ccc(C(C)(C)C)cc1	esBAF inh 84.5 (no result: MITF act) | Ring1 derepress inactive | Fgf4 repress inconclusive | Bmi1 derepress inactive | A549 tox SP inactive | HepG2 cytotox SP inactive | HEK293 cytotox SP inactive
O=C(NC1CCCC1)c1cc(-c2ccccc2Cl)on1	Wnt act inconclusive
